We go through 167 variants from the RNAGym collection of RNA variant scans (doi:10.1126/science.aae0568).

Fewer inactive variants are shown than the library holds.

B1: tRNA (parent)
chain: GUUCCGUUGGCGUAAUGGUAACGCGUCUCCCUCCUAAGGAGAAGACUGCGGGUUCGAGUCCCGUACGGAACG

The variants in this series derive from B1. Put plainly: yeast fitness relative to wild type (ratio to wild type); higher = fitter; tRNA-Arg(CCU), competitive growth, 37 C, YPD. A digest of the protocol: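 A pool of Saccharomyces cerevisiae strains, each with a tRNA-Arg(CCU) gene variant at the native genomic locus, was competed in YPD at 37°C for 24 hours across six parallel replicates. The variants had been chemically synthesised at a 3% per-site mutation rate over 69 sites, and gene amplicons before and after competition were read by 100-nucleotide paired-end sequencing. Darwinian fitness relative to wild type rested on changes in genotype frequencies. Genotypes required ≥ 100 starting reads, and estimates < 0.5 were set to 0.5.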
As for U13A C24A A45U G50A G56A, the yeast fitness is at most 0.5.
Take C24A C31G: the yeast fitness came out at 0.625.
For U19C A37G C49U, the yeast fitness turned out to be 0.566.
Under C5U U16A G38A A42G U64G stands at most 0.5; under U13A C22A A42U, 0.582.
Under U3A U28A stands 0.865.
With A21C G23U C62U A65G, the yeast fitness is at most 0.5.
The value for A14U C30U G58C C60A was at most 0.5.
As to A43G C49U, the yeast fitness was determined as 0.9.
Under U54A A65G stands 0.584.
Under U3A G9A C29G stands 0.585; under A14G C29U G39A, 0.574.
Turning to C22A A45U G63A, the yeast fitness came out at 0.558.
In the case of C11U G48C, the yeast fitness was 0.882.
The value for G6A A45U G48A C55A was at most 0.5; that for G23C A40C was 0.666.
The value for A21G C29A A69C was at most 0.5; that for U28C A37C A40U C55U was 0.525.
The value for U7A U53A A65C A70G was at most 0.5; that for U3C C4A A65C was 0.62.
For C30U C34U A37U U59C A65U, the yeast fitness is at most 0.5.
Under G10C C22A C24G A36G G48A G50C stands at most 0.5; under C33G G51A A65C, 0.709; under A15U C22U G39C, at most 0.5.
The value for G25U A36U C61U was at most 0.5.
With U8A C31U A37G, the yeast fitness is at most 0.5.
Under A15C U16A G50A stands at most 0.5; under C5A A14C U26A C34U C55G, at most 0.5; under C4U A21U C24U C27A A37C A40U G67C, at most 0.5.
The value for U13C U28G U54A C62A was 0.624; that for C27U A45C C49U G56A was at most 0.5; that for U2G U54A C61U A65C G67U was 0.576.
With G12C A20C A43U, the yeast fitness was determined as 0.632.
The value for C34A U53A was 0.541; that for U2G G48A G58A was 0.614.
On to A20U C31G A36C A45G A70U, for which the yeast fitness is at most 0.5.
The value for C29U G41C G56A C60G C62G was at most 0.5; that for C11A C34G G67A was at most 0.5; that for U8A A15U C22G C31U A57C U64A G68A was at most 0.5.
On to U2G U19A A21G A65U G67C, for which the yeast fitness amounted to 0.543.
Under C27U G38A G51A stands at most 0.5.
The value for G48A G68C was 0.985.
The value for C4U G58C A69C was 0.765.
Turning to G9C C27U A42U C55G, the yeast fitness is at most 0.5.
Regarding U28A G51C A57C, the yeast fitness was 0.53.
Regarding G18C A45U, the yeast fitness came to 0.549.
As for A40C G41A U47A G67C, the yeast fitness worked out at 0.637.
Under A21U G52A A65U stands at most 0.5.
As to G18C U19C, the yeast fitness came out at 0.587.
As for C5A G6C A15G A40G, the yeast fitness was at most 0.5.
Under U19A C22G A70U stands 0.509; under U8A C29U G51C, 0.571; under G17A C22G C27A A36G, at most 0.5.
Under G17A C62A stands 0.558; under G17A A20C G25A C66A G68C, at most 0.5; under C5U C31G A57U, at most 0.5.
For A20U C30G C33A G50A G52A C60U C61G G67A, the yeast fitness is at most 0.5.
On to U2A C11G C30A G44U A57G, for which the yeast fitness was at most 0.5.
The value for U7A G12C C27G C31A C46A was at most 0.5.
Under A15C G17A A45C stands at most 0.5; under A15U C27G C62A C66A, at most 0.5.
Under G9A U19C A43U stands 0.713; under U3A C4G A43G U47C, at most 0.5; under C4A C30G U59A, 0.528.
As to G10C G68U, the yeast fitness came out at 0.693.
As to C5U A20G U35C A37G, the yeast fitness was at most 0.5.
Regarding A21U G63A, the yeast fitness was found to be 0.856.
The value for U47G G50A C55A G56A was 0.533.
Consider A36U G38A, for which the yeast fitness was 0.617.
With A14C C24G A42G, the yeast fitness was at most 0.5.
The value for A37U G56C was 0.528.
With C5G A43C G67A, the yeast fitness worked out at 0.565.
Consider C5A A57G C60G, for which the yeast fitness was at most 0.5.
In the case of U8C A15C, the yeast fitness is 0.848.
The value for C27U A36C A57G was at most 0.5; that for G10A C11A A15C C24A C34A C46G G67C was at most 0.5.
G17A C27G C61U: the yeast fitness was at most 0.5.
Under C27U C30U C46G stands 0.558.
Consider C31G G63A, for which the yeast fitness came to 0.848.
For A43U U59A, the yeast fitness was determined as 0.807.
The value for U3G U8C A15G C24G G50A C55U was at most 0.5; that for U2A C24G C31U C33G A42C A43U A65U was at most 0.5; that for U2C G10C C11U C34A A37C C60A G67C was 0.7.
In the case of G23A A36U G39C C66U, the yeast fitness is at most 0.5.
G6A A20U G25A: the yeast fitness worked out at 0.574.
For C22G C31G A36G, the yeast fitness turned out to be 0.646.
For the variant U19C C29G U32G C61U C66A, the yeast fitness was at most 0.5.
Under G25A U32C G41A stands 0.546; under C33A A36U C62U, at most 0.5; under G17C C46G, 0.747.
Under C5U C11A C34G stands at most 0.5; under U2G U8C C27U C46U, 0.789.
Under U2A A15U C49G stands at most 0.5; under C4A U35G, 0.564; under U3G C11U U47A G48C, 0.675.
C11G U16A G23C C30U C34U G67U: the yeast fitness amounted to 0.537.
As to U16C U26A A43U C62U, the yeast fitness is at most 0.5.
In the case of U8A A20G U26C A40C, the yeast fitness was determined as 0.617.
As to C27A C55U C66A, the yeast fitness was at most 0.5.
For the variant G6A A20G, the yeast fitness was found to be 0.897.
As for C5G C27G C55G, the yeast fitness was at most 0.5.
Take C31G C33G A57C: the yeast fitness was at most 0.5.
For U35C G41C A65C, the yeast fitness was at most 0.5.
Consider G18A G25A C29G C34A G63C, for which the yeast fitness is at most 0.5.
Under A15G G25C C55U stands 0.562; under C4G U7A C11A A21C C29U C49U, at most 0.5.
As for C24U G48C C55U, the yeast fitness was found to be 0.614.
U13G A36C C46U: the yeast fitness was at most 0.5.
Under U16C U54A stands 0.685; under G6A G51C A57G C61U A65C, at most 0.5; under C11A U26A U54A, at most 0.5.
Regarding C11A A14C C34A A70U, the yeast fitness was at most 0.5.
Take A57U C66U: the yeast fitness is 0.583.
U2A A21G C24A: the yeast fitness was at most 0.5.
Under G10A A36G C60G stands at most 0.5; under A21U A45G C49A, at most 0.5; under U2A C5A G41A A42C G50C A70G, at most 0.5.
Under G12C A15U C24A U54A C62U A65G G68A stands at most 0.5.
The value for C31A G67U was 0.755; that for A15U C24G A42C C55U G68U was at most 0.5.
Turning to G10C C46U A65C, the yeast fitness came out at 0.621.
Under C22U C34G A36U A65C stands 0.573; under C5G A42G U64G, 0.637.
Turning to A21C U28G A43C G52C G67U, the yeast fitness is at most 0.5.
With A43C C61A, the yeast fitness is 0.776.
C27U U54C: the yeast fitness turned out to be 0.93.
The value for A15U A45C was 0.803; that for C5G U64A was 0.784.
The value for U2C A40C A42U C49G C66G was at most 0.5; that for G12C U13A G38A was 0.576.
The value for G6C C29G C61U was at most 0.5; that for C24U A45C G58C was 0.554; that for C4G C5G C11A A69C A70C was at most 0.5.
In the case of U32A A45U A69C, the yeast fitness was 0.706.
Under U8A G51A stands 0.63.
Under G12C C22U U28A stands 0.52; under C30U G56A A69C, 0.566.
The value for C5U U7A G10A G48C was at most 0.5; that for C4G C24A C34A U35G C49A C62G was at most 0.5.
Turning to U2G C4U U16A C27G A42U U53C, the yeast fitness stood at 0.564.
Under A14U C22G A42U stands at most 0.5; under A57C C61U A65U, 0.563.
Under G23C C62G stands 0.692.
The value for G25A C27U A69C was 0.73.
C11A U19G A36G U54C C66U A69C: the yeast fitness is at most 0.5.
Regarding C5A G58C A70C, the yeast fitness was 0.644.
Take G52A G67A: the yeast fitness was determined as 0.831.
Under C31G G41A G52C C60U C62G C66G stands 0.539; under G18C C29U A70C, at most 0.5; under C5U C22G C27G C29G C49U, at most 0.5.
Under G25A A45G C46U stands 0.731; under U8C C27G C29A A70G, at most 0.5; under A14G A20C C60U, at most 0.5.
The value for C5G C30G C33G A37U C61G was at most 0.5.
As to U16G C61U, the yeast fitness was determined as 0.75.
G17C C29G A65C: the yeast fitness came out at 0.629.
For the variant A14C C22A C46A U64C, the yeast fitness is at most 0.5.
On to G56A C62A, for which the yeast fitness turned out to be 0.697.
The value for G23C A37C A45G C49G was 0.671.
The value for C4U C11A G12A G48A A57C was at most 0.5.
For C4A G17A U19C G41A C66U, the yeast fitness is at most 0.5.
The value for U3G C5U A65U was 0.651; that for G18A G50C G56C was at most 0.5.
Take C5A C31G G56C G58C: the yeast fitness was at most 0.5.
The value for A14G G25C C29A G52A was at most 0.5.
Under C22U C33U G52A stands 0.566.
The value for A37U C49U was 0.68.
